Results from ChEMBL document CHEMBL4038327, “Inhibitory Kappa B Kinase α (IKKα) Inhibitors That Recapitulate Their Selectivity in Cells against Isoform-Related Biomarkers” (J Med Chem, 2017).

Legend:
[1] = molecular target: T1, Inhibitor of nuclear factor kappa-B kinase subunit beta (Homo sapiens, UniProt O14920); assay: Inhibition of IKKbeta in human U2OS cells assessed as TNFalpha induced IkBalpha degradation at 100 uM preincubated for 1 hr followed by TNFalpha stimulation for 30 mins by Western blot analysis; assay type: cell-based; conditions: 0.5 h
T1 sequence (O14920 whole entry): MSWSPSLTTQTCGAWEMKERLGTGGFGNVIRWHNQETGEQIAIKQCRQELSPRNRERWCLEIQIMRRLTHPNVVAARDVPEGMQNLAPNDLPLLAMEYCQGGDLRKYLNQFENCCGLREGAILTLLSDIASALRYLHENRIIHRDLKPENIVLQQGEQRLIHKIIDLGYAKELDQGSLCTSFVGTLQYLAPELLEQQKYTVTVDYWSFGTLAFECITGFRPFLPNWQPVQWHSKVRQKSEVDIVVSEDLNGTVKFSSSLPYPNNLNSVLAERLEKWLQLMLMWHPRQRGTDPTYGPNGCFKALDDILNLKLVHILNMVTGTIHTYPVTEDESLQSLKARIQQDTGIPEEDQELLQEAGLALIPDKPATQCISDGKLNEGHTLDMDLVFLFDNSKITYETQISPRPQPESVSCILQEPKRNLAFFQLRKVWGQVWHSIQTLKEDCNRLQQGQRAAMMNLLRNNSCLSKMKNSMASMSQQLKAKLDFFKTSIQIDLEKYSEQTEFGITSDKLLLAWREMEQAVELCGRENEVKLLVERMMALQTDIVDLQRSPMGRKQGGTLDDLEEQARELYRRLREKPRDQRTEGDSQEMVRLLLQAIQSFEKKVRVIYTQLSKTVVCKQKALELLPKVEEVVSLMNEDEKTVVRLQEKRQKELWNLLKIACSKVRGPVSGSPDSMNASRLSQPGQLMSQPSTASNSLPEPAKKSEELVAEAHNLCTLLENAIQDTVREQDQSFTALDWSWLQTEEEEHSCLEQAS
In short: (§1)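 U2OS cells were grown in McCoy's 5A medium at 37 °C under 5% CO2 and made quiescent by 24 h serum deprivation. They were then pretreated with compound before agonist stimulation in serum-free medium. Phospho-p100, IκBα levels and phospho-p65 (Ser536) were assessed by Western blot.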

[2] = molecular target: T1, Inhibitor of nuclear factor kappa-B kinase subunit beta; assay: Inhibition of IKKbeta in human U2OS cells assessed as decrease in TNFalpha induced p65 phosphorylation at ser536 residues at 100 uM preincubated for 1 hr followed by TNFalpha stimulation for 30 mins by Western blot analysis; assay type: cell-based; conditions: 0.5 h; in short: as §1
[3] = molecular target: T1, Inhibitor of nuclear factor kappa-B kinase subunit beta; assay: Inhibition of recombinant full length human IKKbeta expressed in baculovirus infected sf9 insect cells using biotinylated IkBalpha as substrate after 60 mins by DELFIA
In short: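 Recombinant IKKβ (37 nM) was incubated with biotinylated IκB-α (Ser32) peptide (0.375 μM) and 40 μM ATP in Tris-HCl pH 7.5 with MgCl2, EDTA, DTT and BSA for 60 min at 30 °C. The reaction was quenched with EDTA and captured on streptavidin. Detection used anti-phospho-IκBα (Ser32/36) mAb plus Eu-anti-mouse IgG, read by time-resolved fluorescence (340/615 nm). Apparent Ki was obtained via Cheng–Prusoff, n=3.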

[4] = molecular target: T2, Serine/threonine-protein kinase D1 (Homo sapiens) (UniProt Q15139); assay: Inhibition of N-terminal His6 tagged recombinant human full length PKCmu expressed in Sf21 cells at 10 uM relative to control
T2 sequence (whole entry): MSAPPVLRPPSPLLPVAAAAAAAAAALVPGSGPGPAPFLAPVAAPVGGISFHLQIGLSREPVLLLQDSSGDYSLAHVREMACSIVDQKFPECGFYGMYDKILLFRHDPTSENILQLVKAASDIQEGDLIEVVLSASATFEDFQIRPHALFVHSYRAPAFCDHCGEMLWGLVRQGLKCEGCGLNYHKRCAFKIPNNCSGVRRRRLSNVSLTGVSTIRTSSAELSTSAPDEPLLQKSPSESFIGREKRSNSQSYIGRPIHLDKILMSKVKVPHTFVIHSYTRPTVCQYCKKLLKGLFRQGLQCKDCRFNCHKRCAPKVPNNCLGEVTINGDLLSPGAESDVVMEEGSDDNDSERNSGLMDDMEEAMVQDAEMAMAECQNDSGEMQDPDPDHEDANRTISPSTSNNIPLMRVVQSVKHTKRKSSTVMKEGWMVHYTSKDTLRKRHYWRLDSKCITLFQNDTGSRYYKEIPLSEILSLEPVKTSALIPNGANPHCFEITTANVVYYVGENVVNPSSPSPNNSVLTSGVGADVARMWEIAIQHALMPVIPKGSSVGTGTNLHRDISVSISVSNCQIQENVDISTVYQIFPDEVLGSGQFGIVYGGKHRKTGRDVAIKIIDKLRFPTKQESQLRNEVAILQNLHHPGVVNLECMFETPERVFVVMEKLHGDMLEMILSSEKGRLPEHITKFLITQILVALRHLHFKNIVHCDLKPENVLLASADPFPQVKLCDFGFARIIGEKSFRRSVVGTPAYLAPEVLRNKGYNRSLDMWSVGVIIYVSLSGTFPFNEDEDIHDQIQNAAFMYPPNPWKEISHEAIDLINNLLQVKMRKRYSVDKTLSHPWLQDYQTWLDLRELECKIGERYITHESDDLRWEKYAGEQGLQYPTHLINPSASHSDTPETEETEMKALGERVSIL
In short: (§2)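 Outsourced commercial kinase panel run at a single concentration, with duplicate assay points.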

[5] = molecular target: Dual specificity mitogen-activated protein kinase kinase 1 (Homo sapiens) (UniProt Q02750); assay: Inhibition of N-terminal GST tagged/C-terminal His6-tagged recombinant full length human Mek1 expressed in Escherichia coli cells at 10 uM relative to control; in short: as §2
Dual specificity mitogen-activated protein kinase kinase 1 (Homo sapiens), sequence (Q02750 whole entry): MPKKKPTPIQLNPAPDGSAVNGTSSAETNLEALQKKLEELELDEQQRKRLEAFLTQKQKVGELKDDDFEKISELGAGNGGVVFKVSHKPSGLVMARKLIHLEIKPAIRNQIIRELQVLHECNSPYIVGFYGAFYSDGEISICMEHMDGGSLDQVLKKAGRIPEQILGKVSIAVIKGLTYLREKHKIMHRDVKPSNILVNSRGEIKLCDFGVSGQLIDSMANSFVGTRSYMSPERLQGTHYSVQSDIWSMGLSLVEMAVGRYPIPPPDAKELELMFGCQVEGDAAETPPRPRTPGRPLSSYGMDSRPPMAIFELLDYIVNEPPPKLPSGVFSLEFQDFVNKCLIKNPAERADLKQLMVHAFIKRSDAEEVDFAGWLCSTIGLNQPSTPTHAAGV

[6] = molecular target: Glycogen synthase kinase-3 beta (Homo sapiens) (UniProt P49841); assay: Inhibition of human N-terminal GST-tagged GSK3beta at 10 uM relative to control; in short: as §2
Glycogen synthase kinase-3 beta (Homo sapiens), sequence (P49841 whole entry, looked up, the tested form may be a part, canonical isoform): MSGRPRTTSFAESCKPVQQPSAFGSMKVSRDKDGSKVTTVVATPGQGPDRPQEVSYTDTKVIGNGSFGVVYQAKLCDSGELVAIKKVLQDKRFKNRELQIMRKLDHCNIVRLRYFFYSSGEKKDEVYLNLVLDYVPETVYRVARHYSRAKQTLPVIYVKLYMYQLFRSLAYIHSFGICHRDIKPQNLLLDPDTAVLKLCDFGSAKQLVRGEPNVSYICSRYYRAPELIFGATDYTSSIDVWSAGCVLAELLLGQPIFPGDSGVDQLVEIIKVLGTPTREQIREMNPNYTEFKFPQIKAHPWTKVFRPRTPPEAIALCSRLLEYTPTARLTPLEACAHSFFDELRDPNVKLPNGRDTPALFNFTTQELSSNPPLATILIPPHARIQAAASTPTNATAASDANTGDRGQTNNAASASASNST

[7] = molecular target: Casein kinase I isoform delta (Homo sapiens) (UniProt P48730); assay: Inhibition of recombinant human N-terminal GST-tagged CK1delta (1 to 294 residues) expressed in Escherichia coli at 10 uM relative to control; in short: as §2
Casein kinase I isoform delta (Homo sapiens), sequence (P48730 whole entry, looked up, the tested form may be a part, canonical isoform): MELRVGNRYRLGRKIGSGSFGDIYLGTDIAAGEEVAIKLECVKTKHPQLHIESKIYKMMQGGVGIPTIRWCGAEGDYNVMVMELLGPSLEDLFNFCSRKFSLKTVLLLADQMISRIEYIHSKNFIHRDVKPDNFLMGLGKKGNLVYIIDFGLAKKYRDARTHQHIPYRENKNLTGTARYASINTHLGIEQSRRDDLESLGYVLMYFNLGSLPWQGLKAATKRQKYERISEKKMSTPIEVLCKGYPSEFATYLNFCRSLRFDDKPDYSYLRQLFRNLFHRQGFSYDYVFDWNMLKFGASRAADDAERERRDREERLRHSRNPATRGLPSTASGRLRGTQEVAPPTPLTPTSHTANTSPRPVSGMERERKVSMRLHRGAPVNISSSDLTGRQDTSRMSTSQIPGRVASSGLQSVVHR

[8] = molecular target: Serine/threonine-protein kinase Chk2 (Homo sapiens) (UniProt O96017); assay: Inhibition of N-terminal GST and C-terminal His6 tagged recombinant human CHK2 expressed in Escherichia coli cells at 10 uM relative to control; in short: as §2
Serine/threonine-protein kinase Chk2 (Homo sapiens), sequence (O96017 whole entry): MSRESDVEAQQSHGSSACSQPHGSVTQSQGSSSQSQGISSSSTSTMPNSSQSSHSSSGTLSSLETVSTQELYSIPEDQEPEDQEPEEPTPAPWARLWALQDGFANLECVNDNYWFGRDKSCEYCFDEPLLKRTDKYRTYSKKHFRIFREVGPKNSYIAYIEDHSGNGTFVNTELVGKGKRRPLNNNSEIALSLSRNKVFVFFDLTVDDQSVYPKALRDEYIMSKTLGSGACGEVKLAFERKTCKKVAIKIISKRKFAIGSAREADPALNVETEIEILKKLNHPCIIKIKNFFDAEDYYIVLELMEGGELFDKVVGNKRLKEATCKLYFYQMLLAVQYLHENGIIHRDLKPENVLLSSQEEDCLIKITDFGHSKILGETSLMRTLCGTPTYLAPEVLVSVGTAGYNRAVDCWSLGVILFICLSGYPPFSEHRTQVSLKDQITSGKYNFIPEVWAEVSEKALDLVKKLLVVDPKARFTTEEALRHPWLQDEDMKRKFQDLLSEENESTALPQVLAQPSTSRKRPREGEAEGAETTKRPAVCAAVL

[9] = molecular target: Calcium/calmodulin-dependent protein kinase type 1 (Homo sapiens) (UniProt Q14012); assay: Inhibition of N-terminal GST tagged recombinant human CaMK1 (2 end residues) expressed in Escherichia coli cells at 10 uM relative to control; in short: as §2
Calcium/calmodulin-dependent protein kinase type 1 (Homo sapiens), sequence (Q14012 whole entry, looked up): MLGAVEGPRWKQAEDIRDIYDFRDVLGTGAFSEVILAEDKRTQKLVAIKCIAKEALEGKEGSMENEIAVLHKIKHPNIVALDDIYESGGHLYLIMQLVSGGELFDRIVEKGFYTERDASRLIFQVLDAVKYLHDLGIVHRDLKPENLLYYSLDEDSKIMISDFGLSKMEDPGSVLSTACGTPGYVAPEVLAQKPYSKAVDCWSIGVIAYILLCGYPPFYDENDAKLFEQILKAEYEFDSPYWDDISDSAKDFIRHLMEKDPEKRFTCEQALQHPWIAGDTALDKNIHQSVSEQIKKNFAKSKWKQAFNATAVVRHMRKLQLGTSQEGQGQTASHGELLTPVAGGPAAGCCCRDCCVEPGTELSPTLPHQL

inhibition (INH) [1]: Active
inhibition (INH) [2]: Active
Ki [3]: 1 µM
inhibition [4]: > 80%
inhibition [5]: > 80%
inhibition [6]: > 80%
inhibition [7]: > 80%
inhibition [8]: > 80%
inhibition [9]: > 80%
Structure (SMILES): N#Cc1c[nH]c2nc(N)nc(-c3ccc(S(N)(=O)=O)cc3)c12
